Experimental data published in ChEMBL document CHEMBL4689842, “EUbOPEN Chemogenomics Library wave 1” (2021).

System: U2OS
Assay: Multiplex assay against U2OS
Assay type: toxicity, cell-based
Details: human
Summary of the method: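 Phenotypes for tubulin, mitochondrial mass and membrane permeability are expressed as per cents of healthy-nucleus cells. Cells were stained live at seeding with Hoechst33342, BioTracker Green Microtubule Cytoskeleton Dye, MitoTracker Red and Annexin V Alexa Fluor 680, then imaged after compound addition on a CQ1 microscope at 37°C and 5% CO2. Machine-learning gating in CellPathfinder separated Hoechst high-intensity objects from normal cells, divided normal cells by nuclear state (healthy, pyknosed, fragmented) and divided pyknosed cells into mitotic or apoptotic.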

[1] = 12 h, 1 µM, compound concentration 1 uM, replicate 1
[2] = 12 h, 1 µM, compound concentration 1 uM, replicate 2
[3] = 12 h, 10 µM, compound concentration 10 uM, replicate 1
[4] = 12 h, 10 µM, compound concentration 10 uM, replicate 2
[5] = 24 h, 1 µM, compound concentration 1 uM, replicate 1
[6] = 24 h, 1 µM, compound concentration 1 uM, replicate 2
[7] = 24 h, 10 µM, compound concentration 10 uM, replicate 1
[8] = 24 h, 10 µM, compound concentration 10 uM, replicate 2
[9] = 48 h, 1 µM, compound concentration 1 uM, replicate 1
[10] = 48 h, 1 µM, compound concentration 1 uM, replicate 2
[11] = 48 h, 10 µM, compound concentration 10 uM, replicate 1
[12] = 48 h, 10 µM, compound concentration 10 uM, replicate 2

SMILES: c1cn2cc(-c3ccc4cn[nH]c4c3)nc(Nc3ccc(N4CCOCC4)cc3)c2n1 [ENTOSPLETINIB]
- Population Apoptotic (%) [1]: 32%
- Population Fragmented Nuclei (%) [1]: 13%
- Population Healthy Nuclei (%) [1]: 66%
- Population Hoechst High Intensity Objects (%) [1]: 4%
- Population Membrane Permeable-Phenotype (%) [1]: 13%
- Population Mitochondria Different-Phenotype (%) [1]: 36%
- Population Mitotic Cells (%) [1]: 67%
- Population Normal (%) [1]: 95%
- Population Pyknosed Nuclei (%) [1]: 20%
- Population Tubulin-Different-Phenotype (%) [1]: 41%
- Total Cell Count [1]: 172
- Population Apoptotic (%) [2]: 40%
- Population Fragmented Nuclei (%) [2]: 16%
- Population Healthy Nuclei (%) [2]: 73%
- Population Hoechst High Intensity Objects (%) [2]: 5%
- Population Membrane Permeable-Phenotype (%) [2]: 10%
- Population Mitochondria Different-Phenotype (%) [2]: 23%
- Population Mitotic Cells (%) [2]: 60%
- Population Normal (%) [2]: 94%
- Population Pyknosed Nuclei (%) [2]: 9%
- Population Tubulin-Different-Phenotype (%) [2]: 25%
- Total Cell Count [2]: 59
- Population Apoptotic (%) [3]: 76%
- Population Fragmented Nuclei (%) [3]: 37%
- Population Healthy Nuclei (%) [3]: 7%
- Population Membrane Permeable-Phenotype (%) [3]: 12%
- Population Mitochondria Different-Phenotype (%) [3]: 61%
- Population Mitotic Cells (%) [3]: 23%
- Population Pyknosed Nuclei (%) [3]: 55%
- Population Tubulin-Different-Phenotype (%) [3]: 73%
- Total Cell Count [3]: 161
- Population Apoptotic (%) [4]: 92%
- Population Fragmented Nuclei (%) [4]: 30%
- Population Healthy Nuclei (%) [4]: 2%
- Population Hoechst High Intensity Objects (%) [4]: 25%
- Population Membrane Permeable-Phenotype (%) [4]: 21%
- Population Mitochondria Different-Phenotype (%) [4]: 82%
- Population Mitotic Cells (%) [4]: 7%
- Population Normal (%) [4]: 74%
- Population Pyknosed Nuclei (%) [4]: 67%
- Population Tubulin-Different-Phenotype (%) [4]: 78%
- Total Cell Count [4]: 56
- Population Apoptotic (%) [5]: 37%
- Population Fragmented Nuclei (%) [5]: 12%
- Population Healthy Nuclei (%) [5]: 70%
- Population Membrane Permeable-Phenotype (%) [5]: 4%
- Population Mitochondria Different-Phenotype (%) [5]: 33%
- Population Mitotic Cells (%) [5]: 62%
- Population Pyknosed Nuclei (%) [5]: 16%
- Population Tubulin-Different-Phenotype (%) [5]: 24%
- Total Cell Count [5]: 182
- Population Apoptotic (%) [6]: 14%
- Population Fragmented Nuclei (%) [6]: 14%
- Population Healthy Nuclei (%) [6]: 74%
- Population Hoechst High Intensity Objects (%) [6]: 4%
- Population Membrane Permeable-Phenotype (%) [6]: 17%
- Population Mitochondria Different-Phenotype (%) [6]: 15%
- Population Mitotic Cells (%) [6]: 85%
- Population Normal (%) [6]: 95%
- Population Pyknosed Nuclei (%) [6]: 11%
- Population Tubulin-Different-Phenotype (%) [6]: 21%
- Total Cell Count [6]: 78
- Population Apoptotic (%) [7]: 70%
- Population Fragmented Nuclei (%) [7]: 35%
- Population Healthy Nuclei (%) [7]: 6%
- Population Hoechst High Intensity Objects (%) [7]: 23%
- Population Membrane Permeable-Phenotype (%) [7]: 7%
- Population Mitochondria Different-Phenotype (%) [7]: 49%
- Population Mitotic Cells (%) [7]: 29%
- Population Normal (%) [7]: 76%
- Population Pyknosed Nuclei (%) [7]: 57%
- Population Tubulin-Different-Phenotype (%) [7]: 53%
- Total Cell Count [7]: 186
- Population Apoptotic (%) [8]: 89%
- Population Fragmented Nuclei (%) [8]: 33%
- Population Healthy Nuclei (%) [8]: 2%
- Population Hoechst High Intensity Objects (%) [8]: 26%
- Population Membrane Permeable-Phenotype (%) [8]: 8%
- Population Mitochondria Different-Phenotype (%) [8]: 36%
- Population Mitotic Cells (%) [8]: 10%
- Population Normal (%) [8]: 73%
- Population Pyknosed Nuclei (%) [8]: 64%
- Population Tubulin-Different-Phenotype (%) [8]: 20%
- Total Cell Count [8]: 65
- Population Apoptotic (%) [9]: 46%
- Population Fragmented Nuclei (%) [9]: 9%
- Population Membrane Permeable-Phenotype (%) [9]: 4%
- Population Mitochondria Different-Phenotype (%) [9]: 14%
- Population Mitotic Cells (%) [9]: 53%
- Population Pyknosed Nuclei (%) [9]: 12%
- Population Tubulin-Different-Phenotype (%) [9]: 13%
- Total Cell Count [9]: 206
- Population Apoptotic (%) [10]: 37%
- Population Fragmented Nuclei (%) [10]: 11%
- Population Healthy Nuclei (%) [10]: 77%
- Population Hoechst High Intensity Objects (%) [10]: 3%
- Population Membrane Permeable-Phenotype (%) [10]: 22%
- Population Mitochondria Different-Phenotype (%) [10]: 20%
- Population Mitotic Cells (%) [10]: 62%
- Population Normal (%) [10]: 96%
- Population Pyknosed Nuclei (%) [10]: 10%
- Population Tubulin-Different-Phenotype (%) [10]: 22%
- Total Cell Count [10]: 111
- Population Apoptotic (%) [11]: 59%
- Population Fragmented Nuclei (%) [11]: 33%
- Population Healthy Nuclei (%) [11]: 7%
- Population Hoechst High Intensity Objects (%) [11]: 29%
- Population Membrane Permeable-Phenotype (%) [11]: 7%
- Population Mitochondria Different-Phenotype (%) [11]: 21%
- Population Mitotic Cells (%) [11]: 40%
- Population Normal (%) [11]: 70%
- Population Pyknosed Nuclei (%) [11]: 58%
- Population Tubulin-Different-Phenotype (%) [11]: 16%
- Total Cell Count [11]: 232
- Population Apoptotic (%) [12]: 82%
- Population Fragmented Nuclei (%) [12]: 34%
- Population Healthy Nuclei (%) [12]: 2%
- Population Hoechst High Intensity Objects (%) [12]: 28%
- Population Membrane Permeable-Phenotype (%) [12]: 20%
- Population Mitochondria Different-Phenotype (%) [12]: 30%
- Population Mitotic Cells (%) [12]: 17%
- Population Normal (%) [12]: 71%
- Population Pyknosed Nuclei (%) [12]: 63%
- Population Tubulin-Different-Phenotype (%) [12]: 20%
- Total Cell Count [12]: 79
